Experimental findings from ChEMBL document CHEMBL1134379, “Covalently induced activation of the delta opioid receptor by a fluorogenic affinity label, 7'-(phthalaldehydecarboxamido)naltrindole (PNTI)” (J Med Chem, 2001) are described below.

Assay [1] has as its target T1, Delta-type opioid receptor (Homo sapiens, UniProt P41143). Description: Irreversible binding to delta receptor after pretreatment with naloxone (1 uM) at 20 nM of the compound.
For assay [2], the target named is T1, Delta-type opioid receptor. Nature of the assay: Irreversible binding to delta receptor after pretreatment with naloxone (1 uM) at 1 uM of the compound.
Assay [3] has as its target T1, Delta-type opioid receptor. Description: Irreversible binding to delta receptor before pretreatment with naloxone (1 uM) at 1 uM of the compound.
In assay [4] the target is T1, Delta-type opioid receptor. Description: Irreversible binding to delta receptor before pretreatment with naloxone (1 uM) at 20 nM of the compound.
Assay [5] relates to Mus musculus. Description: Antinociceptive activity by mouse tail-flick antinociceptive assay after icv administration in mouse. The format is functional.
Assay [6] addresses T1, Delta-type opioid receptor. Description: Binding affinity towards delta-opioid receptor from CHO cells. The format is cell-based, Cricetulus griseus.
The species entered for assay [7] is Mus musculus. Description: Agonist activity in mouse vas deferens (MVD) assay. The format is functional, organism-based. The procedure, abridged: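 Electrically stimulated mouse vas deferens preparation. The compound's inhibition of the twitch was measured and the IC50 was derived from the concentration–effect curve.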
Assay [8] addresses T1, Delta-type opioid receptor. Nature of the assay: Irreversible binding to delta receptor before pretreatment with naloxone (1 uM) at 1 uM.
A further assay deals with Mu-type opioid receptor (Homo sapiens, UniProt P35372). Description: Binding affinity towards mu-opioid receptor from CHO cells. The format is cell-based, Cricetulus griseus.
The target in assay [9] is Kappa-type opioid receptor (Homo sapiens, UniProt P41145). Nature of the assay: Binding affinity towards opioid receptor kappa 1 from CHO cells. Format: cell-based, Cricetulus griseus.

The structures appear in SMILES notation. pIC50, pKi: −log10 of the molar value.

T1 sequence (P41143 whole entry): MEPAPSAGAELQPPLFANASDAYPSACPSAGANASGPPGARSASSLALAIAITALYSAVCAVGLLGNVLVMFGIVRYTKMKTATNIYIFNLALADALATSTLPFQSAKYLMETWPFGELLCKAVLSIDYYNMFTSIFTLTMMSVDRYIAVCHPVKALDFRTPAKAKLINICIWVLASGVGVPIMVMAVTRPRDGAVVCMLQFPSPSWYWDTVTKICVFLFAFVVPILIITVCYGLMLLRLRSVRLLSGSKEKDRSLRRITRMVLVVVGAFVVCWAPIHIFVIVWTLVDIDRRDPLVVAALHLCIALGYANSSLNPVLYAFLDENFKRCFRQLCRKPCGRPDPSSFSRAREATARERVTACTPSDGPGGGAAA
Chain of Mu-type opioid receptor (P35372 whole entry): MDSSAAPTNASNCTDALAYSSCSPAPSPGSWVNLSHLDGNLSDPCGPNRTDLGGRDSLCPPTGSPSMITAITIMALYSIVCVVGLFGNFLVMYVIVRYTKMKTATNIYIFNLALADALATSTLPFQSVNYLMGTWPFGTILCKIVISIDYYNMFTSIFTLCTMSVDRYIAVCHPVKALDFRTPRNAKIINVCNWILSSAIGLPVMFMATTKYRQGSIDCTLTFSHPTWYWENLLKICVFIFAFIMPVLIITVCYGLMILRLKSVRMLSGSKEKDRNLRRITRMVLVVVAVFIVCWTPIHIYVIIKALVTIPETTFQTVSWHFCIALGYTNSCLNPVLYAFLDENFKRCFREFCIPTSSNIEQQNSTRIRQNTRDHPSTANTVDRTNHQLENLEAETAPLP
Chain of Kappa-type opioid receptor (P41145 whole entry): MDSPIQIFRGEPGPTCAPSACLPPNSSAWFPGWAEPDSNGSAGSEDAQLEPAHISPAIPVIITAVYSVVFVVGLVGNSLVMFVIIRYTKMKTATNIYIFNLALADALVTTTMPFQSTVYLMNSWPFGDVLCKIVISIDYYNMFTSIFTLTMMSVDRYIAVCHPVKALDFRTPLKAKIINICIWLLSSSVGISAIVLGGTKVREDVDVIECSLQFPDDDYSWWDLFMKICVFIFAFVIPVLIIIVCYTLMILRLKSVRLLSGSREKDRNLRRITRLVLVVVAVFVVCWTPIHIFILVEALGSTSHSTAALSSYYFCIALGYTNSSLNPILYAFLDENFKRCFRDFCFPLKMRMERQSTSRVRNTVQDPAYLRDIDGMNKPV

As to `O=C(Nc1cccc2c3c([nH]c12)C1Oc2c(O)ccc4c2[C@@]12CCN(CC1CC1)[C@H](C4)[C@]2(O)C3)c1ccccc1` (stereo partly drawn), the Binding turned out to be 70% in [1], 20% in assay [2], 7% in assay [3] and 42% in assay [4].

Compound `O=Cc1ccc(C(=O)Nc2cccc3c4c([nH]c23)C2Oc3c(O)ccc5c3[C@@]23CCN(CC2CC2)[C@H](C5)[C@]3(O)C4)cc1C=O` (stereo partly drawn) returned an ED50 in the assay with Mus musculus [5] of 2.06 nM. For the same compound, the pKi (in general, the Ki on a negative log10 scale, so that one unit is a factor of ten) is 8.72 in assay [6], 7.83 on Mu-type opioid receptor and 7.70 in assay [9]. For the same compound, the Binding came out at 28% in [1], 10% in assay [2], 3% in assay [8] and 30% in assay [4]. The pIC50 – broadly, the IC50 on a negative log10 scale, so that one unit is a factor of ten – in the assay listed under Mus musculus [7] was 9.92.
